Assay results as given in ChEMBL document CHEMBL1126182, “Antibacterials. synthesis and structure-activity studies of 3-aryl-2-oxooxazolidines. 4. Multiply-substituted aryl derivatives” (1992).
Converted amounts (≈) assume the structure as drawn.

What was measured:
[1] = test system: Enterococcus faecalis; assay: Antibacterial activity against Enterococcus faecalis STCO-19; format: functional
Procedure, shortened: (§1)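 MIC by microtiter broth dilution. For racemic samples, the measured MIC was divided by two, since only one oxazolidinone enantiomer is antibacterial.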

[2] = test system: Staphylococcus aureus; assay: Antibacterial activity against Staphylococcus aureus SFCO-1a cell line.; format: functional; procedure, shortened: as §1

MIC [1]	MIC [2]	SMILES
128 µg/mL (≈ 355 µM)	64 µg/mL (≈ 178 µM)	CC(=O)NCC1CN(c2cccc(I)c2)C(=O)O1 (stereo unspecified)
2 µg/mL (≈ 6.84 µM)	2 µg/mL (≈ 6.84 µM)	CC(=O)NCC1CN(c2ccc(C(C)=O)c(O)c2)C(=O)O1 (stereo unspecified)
4 µg/mL (≈ 14.6 µM)	2 µg/mL (≈ 7.29 µM)	CC(=O)NC[C@H]1CN(c2ccc3c(c2)CCC3)C(=O)O1
8 µg/mL (≈ 24.6 µM)	8 µg/mL (≈ 24.6 µM)	CSc1ccc(N2CC(CNC(C)=O)OC2=O)cc1[N+](=O)[O-] (stereo unspecified)
4 µg/mL (≈ 14.3 µM)	4 µg/mL (≈ 14.3 µM)	CC(=O)NCC1CN(c2cccc([N+](=O)[O-])c2)C(=O)O1 (stereo unspecified)
128 µg/mL (≈ 476 µM)	64 µg/mL (≈ 238 µM)	CC(=O)NCC1CN(c2cccc(Cl)c2)C(=O)O1 (stereo unspecified)
128 µg/mL (≈ 463 µM)	128 µg/mL (≈ 463 µM)	C#Cc1ccc(N2C[C@H](CNC(C)=O)OC2=O)c(F)c1
> 128 µg/mL	> 128 µg/mL	CSc1cc(N2CC(CNC(C)=O)OC2=O)ccc1C(C)=O (stereo unspecified)
32 µg/mL (≈ 109 µM)	32 µg/mL (≈ 109 µM)	CC(=O)NC[C@H]1CN(c2ccc(C(C)=O)cc2F)C(=O)O1
> 128 µg/mL	> 128 µg/mL	COc1cc(OC)cc(N2CC(CNC(C)=O)OC2=O)c1 (stereo unspecified)
128 µg/mL (≈ 546 µM)	128 µg/mL (≈ 546 µM)	CC(=O)NCC1CN(c2ccccc2)C(=O)O1 (stereo unspecified)
> 128 µg/mL	> 128 µg/mL	CC(=O)NCC1CN(c2c(F)cc(C(C)=O)cc2F)C(=O)O1 (stereo unspecified)
1 µg/mL (≈ 3.44 µM)	1 µg/mL (≈ 3.44 µM)	CC(=O)NC[C@H]1CN(c2ccc(C(C)=O)c(C)c2)C(=O)O1
32 µg/mL (≈ 127 µM)	32 µg/mL (≈ 127 µM)	CC(=O)NCC1CN(c2cccc(F)c2)C(=O)O1 (stereo unspecified)
> 128 µg/mL	> 128 µg/mL	CCCc1cc(N2CC(CNC(C)=O)OC2=O)ccc1C(C)=O (stereo unspecified)
2 µg/mL (≈ 6.8 µM)	1 µg/mL (≈ 3.4 µM)	CC(=O)NCC1CN(c2ccc(C(C)=O)c(F)c2)C(=O)O1 (stereo unspecified)
2 µg/mL (≈ 6.44 µM)	2 µg/mL (≈ 6.44 µM)	CC(=O)NCC1CN(c2ccc(C(C)=O)c(Cl)c2)C(=O)O1 (stereo unspecified)
4 µg/mL (≈ 13.7 µM)	4 µg/mL (≈ 13.7 µM)	CC(=O)NCC1CN(c2ccc(C(C)=O)c(N)c2)C(=O)O1 (stereo unspecified)
32 µg/mL (≈ 129 µM)	32 µg/mL (≈ 129 µM)	CC(=O)NCC1CN(c2cccc(C)c2)C(=O)O1 (stereo unspecified)
8 µg/mL (≈ 28.1 µM)	4 µg/mL (≈ 14.1 µM)	CC(=O)NC[C@H]1CN(c2ccc3ccccc3c2)C(=O)O1
> 128 µg/mL	> 128 µg/mL	COc1cc(N2CC(CNC(C)=O)OC2=O)ccc1C(C)=O (stereo unspecified)
> 128 µg/mL	> 128 µg/mL	CC(=O)NCC1CN(c2cccc(N)c2)C(=O)O1 (stereo unspecified)
> 128 µg/mL	> 128 µg/mL	CC(=O)NC[C@H]1CN(c2ccc3[nH]ccc3c2)C(=O)O1
16 µg/mL (≈ 57.1 µM)	16 µg/mL (≈ 57.1 µM)	CSc1cccc(N2CC(CNC(C)=O)OC2=O)c1 (stereo unspecified)

MIC [1]	MIC [2]	SMILES
4 µg/mL (≈ 14.5 µM)	2 µg/mL (≈ 7.24 µM)	CCCc1ccc(N2C[C@H](CNC(C)=O)OC2=O)cc1
64 µg/mL (≈ 204 µM)	16 µg/mL (≈ 51.1 µM)	CC(=O)NCC1CN(c2cccc(Br)c2)C(=O)O1 (stereo unspecified)
> 128 µg/mL	> 128 µg/mL	CC(=O)NCC1CN(c2cccc([S+](C)[O-])c2)C(=O)O1 (stereo unspecified)
8 µg/mL (≈ 23.4 µM)	8 µg/mL (≈ 23.4 µM)	CC(=O)NCC1CN(c2ccc([S+](C)[O-])c([N+](=O)[O-])c2)C(=O)O1 (stereo unspecified)
128 µg/mL (≈ 463 µM)	64 µg/mL (≈ 232 µM)	CCCc1cccc(N2CC(CNC(C)=O)OC2=O)c1 (stereo unspecified)
8 µg/mL (≈ 26.3 µM)	16 µg/mL (≈ 52.6 µM)	CCc1cc(N2CC(CNC(C)=O)OC2=O)ccc1C(C)=O (stereo unspecified)
> 128 µg/mL	> 128 µg/mL	CC(=O)NC[C@H]1CN(c2ccc([N+](=O)[O-])cc2[N+](=O)[O-])C(=O)O1
16 µg/mL (≈ 61 µM)	8 µg/mL (≈ 30.5 µM)	CC(=O)NC[C@H]1CN(c2ccc(C)c(C)c2)C(=O)O1
> 128 µg/mL	> 128 µg/mL	CC(=O)NCC1CN(c2cc(C)cc(C)c2)C(=O)O1 (stereo unspecified)
8 µg/mL (≈ 25.8 µM)	8 µg/mL (≈ 25.8 µM)	CC(=O)NCC1CN(c2ccc([S+](C)[O-])c(C)c2)C(=O)O1 (stereo unspecified)
> 128 µg/mL	> 128 µg/mL	COc1cc([N+](=O)[O-])ccc1N1C[C@H](CNC(C)=O)OC1=O
32 µg/mL (≈ 79.6 µM)	32 µg/mL (≈ 79.6 µM)	CC(=O)NCC1CN(c2ccc(C(C)=O)c(I)c2)C(=O)O1 (stereo unspecified)
> 128 µg/mL	> 128 µg/mL	CC(=O)NCC1CN(c2cccc(S(C)(=O)=O)c2)C(=O)O1 (stereo unspecified)
64 µg/mL (≈ 242 µM)	64 µg/mL (≈ 242 µM)	COc1cccc(N2CC(CNC(C)=O)OC2=O)c1 (stereo unspecified)
> 128 µg/mL	> 128 µg/mL	CC(=O)NCC1CN(c2ccc(C(C)=O)c([S+](C)[O-])c2)C(=O)O1 (stereo unspecified)
> 128 µg/mL	> 128 µg/mL	COc1ccc([N+](=O)[O-])cc1N1C[C@H](CNC(C)=O)OC1=O
4 µg/mL (≈ 13.5 µM)	4 µg/mL (≈ 13.5 µM)	CC(=O)NCC1CN(c2ccc([S+](C)[O-])cc2)C(=O)O1 (stereo unspecified)
4 µg/mL (≈ 14.3 µM)	4 µg/mL (≈ 14.3 µM)	CSc1ccc(N2CC(CNC(C)=O)OC2=O)cc1 (stereo unspecified)
> 128 µg/mL	> 128 µg/mL	CC(=O)NCC1CN(c2ccc(C(C)=O)c(S(C)(=O)=O)c2)C(=O)O1 (stereo unspecified)
8 µg/mL (≈ 22.5 µM)	4 µg/mL (≈ 11.3 µM)	CC(=O)NCC1CN(c2ccc(C(C)=O)c(Br)c2)C(=O)O1 (stereo unspecified)
16 µg/mL (≈ 61 µM)	16 µg/mL (≈ 61 µM)	CCc1cccc(N2CC(CNC(C)=O)OC2=O)c1 (stereo unspecified)
> 128 µg/mL	> 128 µg/mL	CC(=O)NCC1CN(c2cccc(O)c2)C(=O)O1 (stereo unspecified)
1 µg/mL (≈ 3.62 µM)	0.5 µg/mL (≈ 1.81 µM)	CC(=O)NC[C@H]1CN(c2ccc(C(C)=O)cc2)C(=O)O1 [DUP-721]
2 µg/mL (≈ 6.94 µM)	2 µg/mL (≈ 6.94 µM)	CC(=O)NC[C@H]1CN(c2ccc3c(c2)CCC3=O)C(=O)O1 [PNU-82965]
